# Assay results published in ChEMBL document CHEMBL4513216, “Probing the Open Global Health Chemical Diversity Library for Multistage-Active Starting Points for Next-Generation Antimalarials” (ACS Infect Dis, 2020).
# Test: Toxicity liver stage against HepG2, at 10uM
# Type: cell-based
# Set-up: test concentration 10 uM, cell line HepG2-A16-CD81EGFP
# Conditions: human, HepG2-A16-CD81EGFP cells; read-out: INHIBITION
# How it was run: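 Uninfected HepG2-A16-CD81EGFP cells, 3 × 10^3 per well, 1536-well, plated on prespotted compound at 10 μM final, parasite-free screening media added to match infected plates; puromycin 10 μM positive, DMSO 0.5% negative; run in parallel with 48 h PbLuc assay at 37 °C, 5% CO2; viability by CellTiter-Glo luminescence, normalized to controls.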
row,SMILES,cytotoxicity at 10 µM [%]
1,COCc1cc(CC2(NCc3ccccc3Cl)COC2)no1,-9.09
2,CC(C)(C)c1c[nH]c([C@@H]2COCCN2C2CCNCC2)n1,6.07
3,O=C1CO[C@H]2CN(Cc3ccc4c(c3)OCO4)C[C@H]2N1,0.801
4,COc1ccccc1CN1CC(OC)CN(C(=O)OCC(C)C)CC1=O (stereo unspecified),-12
5,COC1CCN(C(=O)NCC(N)=O)CC(=O)N(C)c2ccccc21 (stereo unspecified),4.79
6,CN1C(=O)CCc2cc(NC(=O)C3CCCC3)ccc21,-9.79
7,Cc1cc(CNC(=O)COc2ccccc2F)c(C)o1,-2.33
8,O=C(NC1(c2nc(C3CC3)no2)CCCCC1)c1cccnc1O,-8.92
9,O=C(NCc1cccs1)NCC(O)c1ccoc1 (stereo unspecified),-11.9
10,CN1C(=O)CCC12CCN(Cc1ccco1)CC2,1.61
11,CC(C)COCC1CN(Cc2ccsc2)Cc2ncn(C)c21 (stereo unspecified),6.61
12,O=C(C1CC=CC1)N1CCc2ncnc(-c3ccncc3)c2CC1,2.31
13,CCOCCNS(=O)(=O)c1cc(C)c2nc(O)cc(C)c2c1,-4.77
14,CCc1nnc(SCc2nonc2C)n1C1CC1,0.649
15,CC(C)C(=O)N1CCCC(Cc2cccnc2)C1 (stereo unspecified),-1.55
16,O[C@@H]1C[C@H]2CN(CC3CCCCC3)[C@H](Cc3ccccc3)CN2C1,0.13
17,Cc1ocnc1C(=O)N(C)[C@@H]1CC[C@@H](Oc2ccccc2)[C@@H]1O,-0.658
18,Cc1nn(C)cc1S(=O)(=O)N[C@@H]1CC[C@@H](n2ccnc2C)[C@@H]1O,-3.43
19,CO[C@H]1CN(C(=O)c2cn3cc(C)ccc3n2)CC[C@@]12CCCO2,3.6
20,Cc1cccc(-c2nccnc2C2CCCN(C)C2)c1 (stereo unspecified),0.83
21,CNc1cccc(CC2COCCN(C(=O)c3cncs3)C2)n1 (stereo unspecified),6.42
22,CN(c1ccccc1)c1ccc(CC2CCCN(CCO)C2)nn1 (stereo unspecified),-9.3
23,COc1ccc(-c2nccc(C3CCCN3C)n2)cc1 (stereo unspecified),9.97

row,SMILES,cytotoxicity at 10 µM [%]
1,Cc1cc(N(C)C)nc(C2(C)CCCN2C(=O)c2cnccn2)n1 (stereo unspecified),-1.19
2,CCOc1cccc(CNC(=O)C(C)(C)C#N)c1OC(F)F,-45.5
3,CS(=O)(=O)NC(=O)c1ccn(-c2cccc(Br)c2)n1,-3.64
4,Oc1c(F)cc(CNc2cccc(-c3nnc[nH]3)c2)cc1F,-44.2
5,Cc1cc(NC(=O)NCCC(=O)N2CCCc3ccccc32)no1,-5.96
6,CCc1ccc(CNC(=O)CCNc2ncccn2)s1,3.73
7,CN(C)C1Cc2ccccc2N(S(=O)(=O)c2ccc(C#N)cc2)C1 (stereo unspecified),2.91
8,CS(=O)(=O)NC1CCCN(Cc2ccc(OCc3ccccn3)cc2)C1 (stereo unspecified),1.8
9,CS(=O)(=O)NC1CCCN(Cc2ccccn2)C1 (stereo unspecified),4.74
10,COC(=O)CCNC(=O)c1cc(Br)c2c(c1)OCCO2,11
11,Cc1cc2n(n1)CC(CNC1CCN(Cc3ccncc3)CC1)CN2 (stereo unspecified),1.78
12,Cc1ccc(C(=O)NC2CCOc3ccccc32)cc1S(C)(=O)=O (stereo unspecified),-3.83
13,COc1ccc(-c2cnc(CN3CCCC3Cn3cncn3)o2)cc1 (stereo unspecified),3.41
14,CCN(C(c1ccc(OC)cc1)c1cccnc1)S(C)(=O)=O (stereo unspecified),9.62
15,Cc1ccc(Br)c(S(=O)(=O)NCc2cnn(C)c2)c1,6.95
16,O=S(=O)(NCc1cccnc1OC1CCCC1)N1CCOCC1,1.46
17,CC(C)c1nc(S(=O)(=O)N2CCSc3ccccc32)c[nH]1,2.7
18,N#Cc1ccc(N2CCN(c3cnccn3)CC2)cc1C(F)(F)F,38.6
19,Cn1cc(S(=O)(=O)NCCc2nnc3ccccn23)cn1,8.43
20,CSC1(CNC(=O)NC(C)c2ccc(F)cc2)CCOCC1 (stereo unspecified),6.88
21,COc1cccc(CNCc2cccnc2-n2cccn2)c1OC,2.86
22,COc1cccc(NC(=O)NC2(c3noc(CN(C)C)n3)CCCC2)c1,2.6
23,CSc1ccc(OCCN2CCNC(=O)C2C)cc1 (stereo unspecified),8.57

row,SMILES,cytotoxicity at 10 µM [%]
1,Cc1cc(=O)n2nc(Oc3ccc(Cl)c(C)c3)sc2n1,-19
2,Cc1cc2n(n1)CC(CNC1CCN(Cc3ccccc3C)CC1)CN2 (stereo unspecified),3.69
3,NC(=O)CN1CCCN(C(=O)c2ccn(-c3cccc(F)c3)n2)CC1,14.3
4,O=C(Cc1ccccc1F)N1CCN(C(=O)c2ccoc2)CC1,1.16
5,COc1cc(N2CCC3(CC2)CNC(=O)CO3)ncn1,2.57
6,Cn1cc(C(=O)N2CCO[C@@H]3CN(C4CCC4)C[C@@H]3C2)cn1,8.55
7,CCS(=O)(=O)N1CCN(C)c2ncccc2C1,2.88
8,CC(=O)N1CCC2(CCN(C(=O)c3ccc(C)c(C(F)(F)F)c3)CC2)C1,3.73
9,CCc1ncc(-c2nccn2-c2cccc(CC(=O)O)c2)cn1,10.2
10,CN1CC2(CCCN(C(=O)Cc3cccc(O)c3)C2)OC1=O (stereo unspecified),4.61
11,O=C(c1ccc(-c2nc[nH]n2)cc1)N1CC[C@H](CO)[C@@H](O)C1,0.466
12,O=C(CCc1cn[nH]c1)N1C[C@@H](CN2CCOCC2)C[C@H](CO)C1,3.13
13,CS(=O)(=O)c1cnc(C2CCCC2)nc1C1CCCNC1 (stereo unspecified),-6.35
14,COCCN(CC1CC1)c1nc(CCN)nc2ccccc12,9.22
15,CSCC(=O)N1CCC(Oc2cccc(C)c2)CC1,1.98
16,CN(CCc1ccccn1)C(=O)CCC1CCCN(c2ncccn2)C1 (stereo unspecified),1.64
17,CN(C)[C@@H]1C[C@@H](CO)N(C(=O)Nc2ccc(SC(F)(F)F)cc2)C1,-0.187
18,Cc1ccsc1[C@@H]1CCN(C(=O)c2ccc(-c3cc[nH]n3)cc2)C[C@H]1O,4.28
19,CN(CCN1CCCCCC1)C(=O)c1cc(CN2CCCC(O)C2)on1 (stereo unspecified),-0.641
20,COc1ccc(-n2nc(C(C)C)nc2COC(C)C)cc1,1.56
21,CCCN(Cc1nccn1C)C(=O)C(CC)Nc1cccc(OC)c1 (stereo unspecified),0.417
22,c1ccc2c3c([nH]c2c1)CN(Cc1cc2n(n1)CCNC2)CC3,3.06
23,CC1CCc2n[nH]c(C(=O)N3CCc4c(nc(N(C)C)[nH]c4=O)C3)c2C1 (stereo unspecified),21.4

row,SMILES,cytotoxicity at 10 µM [%]
1,Cc1nc(N(C)CCCc2nccn2C)c2c(C)nn(C)c2n1,5.84
2,CC(C)[C@@H](C)NC1CCN(c2ccc(-n3ccnc3)cc2)CC1,0.487
3,CCCn1cnnc1CN(C)C(=O)CCC(=O)Nc1cc(C)ccc1F,16.1
4,Cc1cc2cccc(NC(=O)N3CCC(N4CCSCC4)CC3)c2o1,-3.25
5,COCCCN1C(=O)CC[C@H]2CN(Cc3ccc4occc4c3)CC[C@H]21,8.98
6,COc1ccc(F)cc1CN1CCC(O)(CN2CCCCC2)C1 (stereo unspecified),-12
7,Cc1ccc(S(N)(=O)=O)cc1C(=O)N1CCc2c(ncnc2N(C)C)C1,-2.71
8,CCc1cc(N[C@H](C(N)=O)C(C)C)n2nc(C)c(C)c2n1,5.88
9,CCCc1nc(C(=O)NC(COC)c2ccnn2C)cs1 (stereo unspecified),-2.37
10,Cc1cccnc1CC(C)N(C)C(=O)c1cccs1 (stereo unspecified),-1.02
11,Cn1ccnc1CN1CCC(c2nnc(Cn3cccn3)n2C)CC1,17.4
12,CC(C)(NC(=O)C1CCN(C2CCCCC2)CC1)c1nnc(N)s1,6.17
13,Cc1cccc(C)c1NC(=O)c1cccc(N(C)S(C)(=O)=O)c1C,3.03
14,CCCc1cc(=O)[nH]c(-c2ccccc2CN(C)CCn2cccn2)n1,-1.41
15,O=C(CCn1cncn1)N1CC[C@@H](c2ccc3ccccc3c2)[C@H](O)C1,-5.16
16,COc1cccc(N2CCN(C(=O)CCO)CC2=O)c1,3.75
17,CC(c1cc(F)ccc1F)N(C)Cc1nc2c(cnn2C)c(=O)[nH]1 (stereo unspecified),-7.8
18,CC(=O)N1CCCN(C(=O)NCCNc2ccccn2)CC1,-4.07
19,c1ccc2oc(CN3CCCC(Cn4cncn4)C3)nc2c1 (stereo unspecified),-7.3
20,Cc1nc(C)n(C2CCCN(C(=O)c3ccc(O)nc3)C2)n1 (stereo unspecified),-1.95
21,CCn1ccnc1CN1CCCN(C(=O)c2ccsc2)CC1,-6.63
22,COC(=O)c1cccn1C1CCN(C(=O)c2cc(C)ccc2O)CC1,-3.22
23,CC(O)CN1CCN(C(=O)c2ccc(Br)o2)CC1 (stereo unspecified),-8.6

row,SMILES,cytotoxicity at 10 µM [%]
1,CCCc1noc(CN2CCCC2c2ccsc2)n1 (stereo unspecified),-18.8
2,COc1c(C2CCCN2C(=O)Cc2c(C)noc2C)c(C)nn1C (stereo unspecified),-12.9
3,CCn1cc(-c2cncn2CCc2ccc3c(c2)OCCO3)cn1,18.7
4,CC(=O)N1CCN(c2cncc(C3CCNCC3)n2)CC1,16.8
5,CNC(=O)C1(N2CCC[C@H]2C(=O)NC2CC2)CCCCC1,-1.69
6,Cn1nccc1CN1CCOC(c2cccc(-c3cncnc3)n2)C1 (stereo unspecified),0.88
7,CN1C(Cn2cccn2)C[C@@H]2CN(C(=O)c3cccc(C#N)c3)CC[C@@H]21 (stereo partly specified),3.1
8,O=C1CC2(CNCCN(C(=O)Nc3ccccc3)C2)CN1 (stereo unspecified),2.23
9,CC(=O)N1CCN(Cc2ccsc2)CC2(CC(=O)N(C)C2)C1 (stereo unspecified),-1.27
10,CCN(CC)Cc1cn2c(n1)CN(Cc1c(C)noc1C)CC2,-0.0472
11,Cc1cnccc1-c1cnn(CCNC(=O)c2cccnc2)c1C1CC1,4.34
12,CCOC1COC2(CCN(c3cccc(C)n3)CC2)C1 (stereo unspecified),-2.16
13,CNc1cc(C2CCCNC2)nc(C)n1 (stereo unspecified),8.37
14,Cc1oncc1C(=O)N1CC[C@H]2[C@H](C[C@@H](CN3CCCC3)N2C)C1,0.286
15,OCCN1CCC(F)(F)C2(CCN(c3cnccn3)C2)C1 (stereo unspecified),8.24
16,CCS(=O)(=O)N1C[C@@H](OCc2ccccn2)[C@@H]2OCCC[C@@H]21,-2.31
17,O=C(C1CCCC1)N1C[C@@H]2CCN(c3cnccn3)C[C@@H]2C1,3.44
18,N#CC1Sc2nnc(-c3ccccc3Br)n2N=C1N (stereo unspecified),-4.81
19,COCCN1C(=O)[C@@H]2CC[C@H]1CN(Cc1nnc(C3CC3)o1)C2,11.6
